This series in a line: Toxicity liver stage against HepG2, at 10uM. The series is classed as cell-based. Conditions: human, HepG2-A16-CD81EGFP cells; read-out: INHIBITION
Set-up: test concentration 10 uM, cell line HepG2-A16-CD81EGFP. Put shortly: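 Uninfected HepG2-A16-CD81EGFP cells, 3 × 10^3 per well, 1536-well, plated on prespotted compound at 10 μM final, parasite-free screening media added to match infected plates; puromycin 10 μM positive, DMSO 0.5% negative; run in parallel with 48 h PbLuc assay at 37 °C, 5% CO2; viability by CellTiter-Glo luminescence, normalized to controls.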

Turning to `CNC(=O)NCC1CCC2(CCN(C(=O)c3ccccn3)CC2)CO1` (configuration not stated), the cytotoxicity at 10 µM is -102%.

On to `CCN(Cc1ccc2c(c1)OCO2)C(=O)NCc1nc(C)cs1`, for which the cytotoxicity at 10 µM was 7.47%.

On to `COc1ccc(-c2nc(CN3CCOCS3(=O)=O)c(C)o2)cc1`, for which the cytotoxicity at 10 µM is -0.0714%.

With `COc1ccc(C(=O)Nc2ccc3c(c2)C(=O)NC3)cc1Br`, the cytotoxicity at 10 µM came to 3.53%.

Consider `NC(=O)CN1CCC(Nc2ccnc3ccc(Cl)cc23)CC1`, for which the cytotoxicity at 10 µM was determined as 31.8%.

With `CCNC(=O)NC(=O)CSC(C)c1c(F)cccc1F` (configuration not stated), the cytotoxicity at 10 µM came to 20.6%.

With `COc1ccccc1CC1CCCN(C(=O)c2cc[nH]n2)C1` (configuration not stated), the cytotoxicity at 10 µM was determined as 6.11%.

Turning to `CN(Cc1cccnc1)CC1CN(C(N)=O)Cc2nccn2C1` (configuration not stated), the cytotoxicity at 10 µM was -80.3%.

With `Cc1cc(NC(=O)C(C)Nc2cccc(COCc3ccco3)c2)on1` (configuration not stated), the cytotoxicity at 10 µM was -2.41%.

In the case of `Cc1noc(C)c1CN(C)C(=O)NC1CCCN(S(C)(=O)=O)C1` (configuration not stated), the cytotoxicity at 10 µM is -13.9%.

As for `CC(C)n1cc(CN2CCCN(C(=O)c3cccn3C)CC2)cn1`, the cytotoxicity at 10 µM was 1.51%.

Regarding `COc1ccc(OC)c(-n2cnnc2COC(C)C)c1`, the cytotoxicity at 10 µM was -6.57%.

As for `Cn1ccnc1CN(Cc1cccnc1)CC1CCCO1` (configuration not stated), the cytotoxicity at 10 µM worked out at 15.2%.

As to `Cc1ccc(S(=O)(=O)N2CCC3(CC(C(=O)NCC4CC4)=NO3)C2)cc1` (configuration not stated), the cytotoxicity at 10 µM was 4.35%.

Turning to `CN(CC(=O)NC1(C#N)CCCC1)C1CCCN(c2cccnn2)C1` (configuration not stated), the cytotoxicity at 10 µM is -9.75%.

On to `CC(C)n1nccc1C(=O)N1CCC(c2nnsc2S(C)(=O)=O)CC1`, for which the cytotoxicity at 10 µM is -0.88%.

With `CNC(=O)c1ccc(CNC(=O)c2cc(C(C)C)n(C)n2)cc1`, the cytotoxicity at 10 µM is -9.71%.

On to `COCc1nc(CNC2CCSCC2)no1`, for which the cytotoxicity at 10 µM is -9.87%.

Consider `CNC(=O)c1ccc(=O)n(Cc2csc(N(C)C(C)=O)n2)c1`, for which the cytotoxicity at 10 µM came to 0.138%.

Turning to `c1cncc(CN2CCCC3(COCCN(c4cnccn4)C3)C2)c1` (configuration not stated), the cytotoxicity at 10 µM is -0.0653%.

For the compound `O=C(c1ccc(Cl)c(Cl)c1)N1CCCCC1C1OCCO1` (configuration not stated), the cytotoxicity at 10 µM was 9.25%.

`CCN(CC)S(=O)(=O)CC(=O)N1CCc2ccc(F)cc21`: the cytotoxicity at 10 µM is -4.73%.

As for `CC(NCc1ccc(OCc2nccn2C)cc1)c1cccnc1` (configuration not stated), the cytotoxicity at 10 µM is -4.47%.

Consider `CS(=O)(=O)NCC1CCCCN1Cc1ccccc1C#N` (configuration not stated), for which the cytotoxicity at 10 µM was -11.5%.

For `CC(Cn1ccnc1)NC(=O)N1CCN(Cc2cccnc2)CC1` (configuration not stated), the cytotoxicity at 10 µM worked out at 4.31%.

Regarding `CC(C)(C)C(=O)NCCNCc1ccc(Cl)c2cccnc12`, the cytotoxicity at 10 µM was -11.4%.

With `CCCc1cc(NC2CCN(Cc3ccccn3)CC2)n2nccc2n1`, the cytotoxicity at 10 µM is -3.91%.

Consider `CSc1ccc(NS(=O)(=O)c2cnn(C)c2)cn1`, for which the cytotoxicity at 10 µM was -4.69%.

Consider `Cc1nc[nH]c1CN(Cc1ccccc1)Cc1nccs1`, for which the cytotoxicity at 10 µM came out at 2.14%.

Consider `COc1cc(C(=O)N2CCO[C@H]3[C@H](OCC4CC4)CC[C@@H]32)ccc1F`, for which the cytotoxicity at 10 µM was 9.32%.

With `COc1ccc(S(=O)(=O)NCCC(O)c2cccs2)c(C)c1` (configuration not stated), the cytotoxicity at 10 µM is -1.13%.

As for `CCNc1cc2c(nn1)CCN(C(=O)c1cccc3c1OCCO3)C2`, the cytotoxicity at 10 µM is -8.42%.

For the compound `CCOc1cc(C(=O)N(C)C)ccc1NC(=O)c1ccsc1`, the cytotoxicity at 10 µM was -0.587%.

Consider `O=C([C@@H]1COC[C@H]2CN(CC3CC3)C[C@H]21)N1CCC(F)CC1`, for which the cytotoxicity at 10 µM stood at 9.29%.

Take `COCC(=O)N1CCC2(C1)c1ccccc1S(=O)(=O)N2CCC(C)C` (configuration not stated): the cytotoxicity at 10 µM is -4.26%.

`CC1CCCN1Cc1cccc(C(=O)Nc2ccc3[nH]c(=O)oc3c2)c1` (configuration not stated): the cytotoxicity at 10 µM was -13.4%.

`CNC(=O)c1ccc(CNC(=O)NCCN(C)C2CCCC2)cc1`: the cytotoxicity at 10 µM is -7.66%.

In the case of `CCc1oc(C(=O)N2CC[C@@H]3CC[C@H](C2)N3)cc1CN(CC)CC`, the cytotoxicity at 10 µM came out at 4.83%.

On to `Cc1ccc(CNCc2c(C)nn(C)c2N(C)C)cn1`, for which the cytotoxicity at 10 µM came out at 4.65%.

Turning to `CCOCc1nn(CC2CC2)c2c1CN(Cc1cccs1)CC2`, the cytotoxicity at 10 µM is -108%.

On to `COc1cccc(CNC(=O)c2cc(C)nc(N3CCCCC3)n2)c1`, for which the cytotoxicity at 10 µM came out at 20%.

On to `CC(=O)N1CCN(C(=O)Nc2ccccc2Cl)[C@H]2CS(=O)(=O)C[C@H]21`, for which the cytotoxicity at 10 µM was -0.166%.

For `CCOCc1ncn2c1CN(S(=O)(=O)c1ccc(C)cc1)CC2`, the cytotoxicity at 10 µM was -0.602%.

For the compound `O=c1[nH]c(CCN2CCCCC2Cn2cccn2)nc2ccccc12` (configuration not stated), the cytotoxicity at 10 µM was -16.4%.

For `CC1CCN(C(=O)C2CCN(c3ccc(Cl)cc3C#N)CC2)CC1`, the cytotoxicity at 10 µM was 11.8%.

Take `CCN1CCC2(CN(C(=O)N(C)C)CC23CCN(CC2CC2)CC3)C1=O` (configuration not stated): the cytotoxicity at 10 µM was determined as 0.199%.

Regarding `CCN(CC)Cc1nc(Cc2cccc(C(F)(F)F)c2)no1`, the cytotoxicity at 10 µM was 9.76%.

With `CNC(=O)c1ccc(N(C)C2CCC2)nn1`, the cytotoxicity at 10 µM was found to be 4.49%.

For the compound `Cc1cc(C(=O)NCC(O)c2ccc(Cl)s2)c(C)o1` (configuration not stated), the cytotoxicity at 10 µM was -6.82%.

Turning to `O[C@@H]1CCN(c2ccc3c(Cl)ccnc3c2F)C1`, the cytotoxicity at 10 µM came out at 2.12%.

Consider `O=C(CN1C=Nc2ccccc2S1(=O)=O)NCCc1cccs1`, for which the cytotoxicity at 10 µM is -8.55%.

Turning to `COC[C@]12COC[C@H]1CN(C(=O)C1CCSCC1)C2`, the cytotoxicity at 10 µM was 2.2%.

On to `CN1CCC(Cc2nc(-c3cnccn3)n(C3CCS(=O)(=O)C3)n2)CC1` (configuration not stated), for which the cytotoxicity at 10 µM was -2.64%.

Regarding `O=C(Nc1ccc(-c2cscn2)cc1)C1CCCN(Cc2ccon2)C1` (configuration not stated), the cytotoxicity at 10 µM was found to be 0.414%.

`COc1ccc(-c2csc(-c3cccc(C(=O)O)c3)n2)cc1OC`: the cytotoxicity at 10 µM worked out at 3.31%.

Regarding `Cc1ccsc1CNCCCOc1ccccn1`, the cytotoxicity at 10 µM is -0.575%.

Turning to `CSc1cccc(CNC(=O)C2CC(=O)N(C3CC3)C2)c1` (configuration not stated), the cytotoxicity at 10 µM is -12.3%.

For the compound `COc1ccccc1-c1cccc(C2CCCN(C3CCOCC3)C2)n1` (configuration not stated), the cytotoxicity at 10 µM was determined as 5.7%.

As to `Cc1cc(CNCC2(O)CCOCC2)ccc1F`, the cytotoxicity at 10 µM worked out at 6.71%.

In the case of `CC(C(=O)Nc1nccs1)N1CCc2nn(C)c(=O)cc2C1` (configuration not stated), the cytotoxicity at 10 µM is 9.17%.

As to `COc1ccccc1C1(O)CCCN(C(=O)c2csc(C(C)=O)c2)C1` (configuration not stated), the cytotoxicity at 10 µM is -1.41%.

In the case of `COc1ccc(-c2cn(CCSc3ncn[nH]3)nn2)cn1`, the cytotoxicity at 10 µM was 3.36%.

In the case of `O=C(NCc1ccc2c(c1)OCO2)c1ccccc1C1CCNC1` (configuration not stated), the cytotoxicity at 10 µM is -3.6%.

Regarding `NCC(CO)Cc1ccc(OC(F)(F)F)cc1` (configuration not stated), the cytotoxicity at 10 µM came out at 8.65%.

As to `CSCCC(=O)NCc1cc2n(n1)CCN(C(=O)N(C)C)C2`, the cytotoxicity at 10 µM is -5.77%.

Regarding `Cc1ccc(S(=O)(=O)N2CCN(CCC(N)=O)CC2)s1`, the cytotoxicity at 10 µM is -9.88%.

On to `Cc1ccc(C(=O)N2C[C@H]3CCC[C@@]3(COc3ccccn3)C2)nc1`, for which the cytotoxicity at 10 µM is -2.23%.

For the compound `O=C(NCCC(O)c1cccs1)c1ccco1` (configuration not stated), the cytotoxicity at 10 µM was -14.7%.

On to `COc1cccc(OCC(=O)N2CCOc3ccncc32)c1`, for which the cytotoxicity at 10 µM was found to be 7.68%.

As for `Oc1nc(-c2cnccn2)nc2c1CCN(Cc1ccccn1)C2`, the cytotoxicity at 10 µM is 1.51%.

On to `Nc1ccnc(N2CCCC(CO)(Cc3cccc(Cl)c3)C2)n1` (configuration not stated), for which the cytotoxicity at 10 µM worked out at 0.528%.

In the case of `Cc1cc(CNC(=O)Nc2cccc(COCCOC(C)C)c2)no1`, the cytotoxicity at 10 µM came to 11%.

As to `Cc1cn(CC(=O)Nc2cc(C(C)(C)C)nn2C)cn1`, the cytotoxicity at 10 µM came to 0.79%.

As to `O=C1CCNC(=O)N1CC(=O)N1CCC1c1ccc(F)cc1` (configuration not stated), the cytotoxicity at 10 µM amounted to 7.46%.

As for `Cc1cc(N2CCCCC2)nc(N(CCO)CCO)c1C#N`, the cytotoxicity at 10 µM is -7.32%.

In the case of `Cc1cnn(Cc2ccc(NC(=O)N[C@@H]3C=C[C@H](CO)C3)cc2)c1`, the cytotoxicity at 10 µM amounted to 7.76%.

As to `CCn1cnnc1CNC(=O)N1CCOC(c2ccccc2Cl)C1` (configuration not stated), the cytotoxicity at 10 µM amounted to 9.32%.

In the case of `c1ccc(-c2noc(CN3CCc4c(ncn4C4CC4)C3)n2)nc1`, the cytotoxicity at 10 µM is -5.11%.

`O=C(CC1[C@H]2CN(C(=O)CO)C[C@@H]12)Nc1cccnc1` (some centres not stated): the cytotoxicity at 10 µM was 9.19%.

As for `CCn1cc(CNc2ccc(N(C)CCOC)cn2)cn1`, the cytotoxicity at 10 µM was -8.16%.

Take `OC(COCc1ccccc1)CN1CC(n2cccn2)C1` (configuration not stated): the cytotoxicity at 10 µM worked out at 1.95%.

Turning to `CCOCc1cccc(NC(=O)C2COCCO2)c1` (configuration not stated), the cytotoxicity at 10 µM came to 3.96%.

Regarding `CCOCC1COCCC12CCN(C(=O)CC1=CCCCC1)CC2` (configuration not stated), the cytotoxicity at 10 µM came out at 2.99%.

`CCCc1ccc(C(=O)N2Cc3c(Cn4ccnc4)nn(C)c3C2)cc1`: the cytotoxicity at 10 µM is -73%.

With `O=C(NCCn1cccc1)C1CCC(=O)N(C2CCCC2)C1` (configuration not stated), the cytotoxicity at 10 µM turned out to be 0.622%.

`Cn1cccc1C(=O)NCc1cn2c(n1)CN(CC1CCOC1)CC2` (configuration not stated): the cytotoxicity at 10 µM was -99.7%.

Consider `CN1C[C@H]2CN(C(=O)c3ccc4c(c3)OCO4)CCN2C1=O`, for which the cytotoxicity at 10 µM is -0.434%.

Turning to `CC(c1cccc(-c2ncc(C#N)c(N)n2)c1)N(C)C` (configuration not stated), the cytotoxicity at 10 µM was -7.3%.

For `CCS(=O)(=O)N1CCC2(COCc3cnc(N4CCOCC4)nc32)C1` (configuration not stated), the cytotoxicity at 10 µM is -4.92%.

Turning to `Cc1nn2cccnc2c1C(=O)N1CCCC(n2cccn2)C1` (configuration not stated), the cytotoxicity at 10 µM was -35.9%.

Turning to `CCc1nc(C2CCCN(C(=O)C(C)(C)NS(C)(=O)=O)C2)no1` (configuration not stated), the cytotoxicity at 10 µM was -12.1%.

`Cc1nccn1C1CCCN(C(=O)c2ccc3c(c2)CCC3)C1` (configuration not stated): the cytotoxicity at 10 µM was -13.8%.

Take `Cn1cnc2c1CCN(Cc1cccc(C(N)=O)c1)C2`: the cytotoxicity at 10 µM was -16.8%.

As to `CCn1c(C2CCN(C(=O)c3ccc4cc[nH]c4c3)CC2)n[nH]c1=O`, the cytotoxicity at 10 µM was -18.5%.

Turning to `CC(C)c1n[nH]c(C2CN(CC(=O)N(C)Cc3ccco3)CCO2)n1` (configuration not stated), the cytotoxicity at 10 µM was -5.92%.

Consider `CCc1nc(-c2noc3ccc(C(=O)NCCN(C)C)cc23)co1`, for which the cytotoxicity at 10 µM is -150%.

On to `O=C(Nc1cccc(OCc2cccc(F)c2)c1)C1COCCO1` (configuration not stated), for which the cytotoxicity at 10 µM came out at 8.06%.

Source of the values: ChEMBL document CHEMBL4513216, “Probing the Open Global Health Chemical Diversity Library for Multistage-Active Starting Points for Next-Generation Antimalarials” (ACS Infect Dis, 2020).
